Experimental data reported in ChEMBL document CHEMBL4002555, “Bioactive Pentacyclic Triterpenoids from the Leaves of Cleistocalyx operculatus” (J Nat Prod, 2016).

Legend:
RAW264.7 [1] = test: Anti-inflammatory activity in mouse RAW264.7 cells assessed as inhibition of LPS-induced IL-6 production at 50 uM pretreated for 1 hr followed by LPS stimulation measured after 24 hrs by ELISA relative to control; assay type: functional
Method in brief: (§1)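 LPS-stimulated RAW 264.7 macrophages, with IL-6 and TNF-α production read separately. Test concentrations were 0.4, 2, 10 and 50 μM, and dexamethasone was the reference drug. Results are given as percent inhibition of cytokine production.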

RAW264.7 [2] = test: Anti-inflammatory activity in mouse RAW264.7 cells assessed as inhibition of LPS-induced TNF-alpha production at 50 uM pretreated for 1 hr followed by LPS stimulation measured after 24 hrs by ELISA relative to control; assay type: functional; method in brief: as §1
NCI-N87 = test: Cytotoxicity against human NCI-N87 cells after 72 hrs by MTT assay; assay type: functional, cell-based; conditions: NCI-N87, 72 h
Method in brief: (§2)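 MTT growth-inhibition assay in human HepG2 hepatocellular, NCI-N87 gastric and MCF-7 breast carcinoma lines, with a doxorubicin positive control. IC50 values are means ± SD from three individual experiments; >10.0 μM was taken as noncytotoxic.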

RAW264.7 [3] = test: Anti-inflammatory activity in mouse RAW264.7 cells assessed as inhibition of LPS-induced IL-6 production at 2 uM pretreated for 1 hr followed by LPS stimulation measured after 24 hrs by ELISA relative to control; assay type: functional; method in brief: as §1
MCF7 = test: Cytotoxicity against human MCF7 cells after 72 hrs by MTT assay; assay type: functional, cell-based; conditions: MCF7, 72 h; method in brief: as §2
RAW264.7 [4] = test: Anti-inflammatory activity in mouse RAW264.7 cells assessed as inhibition of LPS-induced IL-6 production at 10 uM pretreated for 1 hr followed by LPS stimulation measured after 24 hrs by ELISA relative to control; assay type: functional; method in brief: as §1
RAW264.7 [5] = test: Anti-inflammatory activity in mouse RAW264.7 cells assessed as inhibition of LPS-induced TNF-alpha production at 10 uM pretreated for 1 hr followed by LPS stimulation measured after 24 hrs by ELISA relative to control; assay type: functional; method in brief: as §1
RAW264.7 [6] = test: Anti-inflammatory activity in mouse RAW264.7 cells assessed as inhibition of LPS-induced TNF-alpha production at 0.4 uM pretreated for 1 hr followed by LPS stimulation measured after 24 hrs by ELISA relative to control; assay type: functional; method in brief: as §1
RAW264.7 [7] = test: Anti-inflammatory activity in mouse RAW264.7 cells assessed as inhibition of LPS-induced TNF-alpha production at 2 uM pretreated for 1 hr followed by LPS stimulation measured after 24 hrs by ELISA relative to control; assay type: functional; method in brief: as §1
[8] = Cytotoxicity against mouse RAW264.7 cells assessed as growth inhibition at 10 uM after 72 hrs by MTT assay relative to control; assay type: cell-based; conditions: read-out: GI
HepG2 = test: Cytotoxicity against human HepG2 cells after 72 hrs by MTT assay; assay type: functional, cell-based; conditions: HepG2, 72 h; method in brief: as §2
RAW264.7 [9] = test: Anti-inflammatory activity in mouse RAW264.7 cells assessed as inhibition of LPS-induced IL-6 production at 0.4 uM pretreated for 1 hr followed by LPS stimulation measured after 24 hrs by ELISA relative to control; assay type: functional; method in brief: as §1

C=C1CC[C@]2(C(=O)O)CC[C@]3(C)C(=CC[C@@H]4[C@@]5(C)C[C@@H](O)[C@H](O)[C@@](C)(CO)[C@@H]5CC[C@]43C)[C@@H]2[C@H]1C [ACTINIDIC ACID]
inhibition at 50 µM (RAW264.7 [1]): < 50% | inhibition at 50 µM (RAW264.7 [2]): < 50% | IC50 (NCI-N87): > 10 µM | inhibition at 2 µM (RAW264.7 [3]): < 50% | IC50 (MCF7): > 10 µM | inhibition at 10 µM (RAW264.7 [4]): < 50% | inhibition at 10 µM (RAW264.7 [5]): < 50% | inhibition at 0.4 µM (RAW264.7 [6]): < 50% | inhibition at 2 µM (RAW264.7 [7]): < 50% | inhibition at 72 h, 10 µM [8]: < 5% | IC50 (HepG2): > 10 µM | inhibition at 0.4 µM (RAW264.7 [9]): < 50%

CC1(C)CC[C@]2(C(=O)O)CC[C@]3(C)C(=CC[C@@H]4[C@@]5(C)C[C@@H](O)[C@H](O)[C@@](C)(CO)[C@@H]5CC[C@]43C)[C@@H]2C1 [ARJUNOLIC ACID]
inhibition at 50 µM (RAW264.7 [1]): < 50% | inhibition at 50 µM (RAW264.7 [2]): < 50% | IC50 (NCI-N87): > 10 µM | inhibition at 2 µM (RAW264.7 [3]): < 50% | IC50 (MCF7): > 10 µM | inhibition at 10 µM (RAW264.7 [4]): < 50% | inhibition at 10 µM (RAW264.7 [5]): < 50% | inhibition at 0.4 µM (RAW264.7 [6]): < 50% | inhibition at 2 µM (RAW264.7 [7]): < 50% | inhibition at 72 h, 10 µM [8]: < 5% | IC50 (HepG2): > 10 µM | inhibition at 0.4 µM (RAW264.7 [9]): < 50%

C[C@H]1[C@H](C)CC[C@]2(C(=O)O)CC[C@]3(C)C(=CC[C@@H]4[C@@]5(C)C[C@@H](O)[C@H](O)[C@@](C)(CO)[C@@H]5CC[C@]43C)[C@H]12 [ASIATIC ACID]
inhibition at 50 µM (RAW264.7 [1]): < 50% | inhibition at 50 µM (RAW264.7 [2]): < 50% | IC50 (NCI-N87): > 10 µM | inhibition at 2 µM (RAW264.7 [3]): < 50% | IC50 (MCF7): > 10 µM | inhibition at 10 µM (RAW264.7 [4]): < 50% | inhibition at 10 µM (RAW264.7 [5]): < 50% | inhibition at 0.4 µM (RAW264.7 [6]): < 50% | inhibition at 2 µM (RAW264.7 [7]): < 50% | inhibition at 72 h, 10 µM [8]: < 5% | IC50 (HepG2): > 10 µM | inhibition at 0.4 µM (RAW264.7 [9]): < 50%

C[C@H]1[C@H](C)CC[C@]2(C(=O)O)CC[C@]3(C)C(=CC[C@@H]4[C@@]5(C)C[C@@H](O)[C@H](O)C(C)(C)[C@@H]5CC[C@]43C)[C@H]12 [COROSOLIC ACID]
inhibition at 50 µM (RAW264.7 [1]): < 50% | inhibition at 50 µM (RAW264.7 [2]): < 50% | IC50 (NCI-N87): 4.4 µM | inhibition at 2 µM (RAW264.7 [3]): < 50% | IC50 (MCF7): > 10 µM | inhibition at 10 µM (RAW264.7 [4]): < 50% | inhibition at 10 µM (RAW264.7 [5]): < 50% | inhibition at 0.4 µM (RAW264.7 [6]): < 50% | inhibition at 2 µM (RAW264.7 [7]): < 50% | inhibition at 72 h, 10 µM [8]: < 5% | IC50 (HepG2): > 10 µM | inhibition at 0.4 µM (RAW264.7 [9]): < 50%

C[C@@H]1C[C@H]2[C@@H]3CCC4=CC(=O)C=C[C@]4(C)[C@@]3(F)[C@@H](O)C[C@]2(C)[C@@]1(O)C(=O)CO [DEXAMETHASONE]
inhibition at 50 µM (RAW264.7 [1]): 84.9% | inhibition at 50 µM (RAW264.7 [2]): 86.1% | inhibition at 2 µM (RAW264.7 [3]): 75.9% | inhibition at 10 µM (RAW264.7 [4]): 80.4% | inhibition at 10 µM (RAW264.7 [5]): 79.2% | inhibition at 2 µM (RAW264.7 [7]): 71.8%

COc1cccc2c1C(=O)c1c(O)c3c(c(O)c1C2=O)C[C@@](O)(C(=O)CO)C[C@@H]3O[C@H]1C[C@H](N)[C@H](O)[C@H](C)O1 [DOXORUBICIN]
IC50 (NCI-N87): 1.6 µM

C=C1[C@@H](O)[C@H](O)C[C@]2(C)[C@H]3CC=C4[C@@H]5[C@@H](C)[C@H](C)CC[C@]5(C(=O)O)CC[C@@]4(C)[C@]3(C)CC[C@@H]12 [ILEKUDINOL B]
IC50 (NCI-N87): 9.1 µM | IC50 (MCF7): > 10 µM | IC50 (HepG2): > 10 µM

CC1(C)CC[C@]2(C(=O)O)CC[C@]3(C)C(=CC[C@@H]4[C@@]5(C)C[C@@H](O)[C@H](O)C(C)(C)[C@@H]5CC[C@]43C)[C@@H]2C1 [MASLINIC ACID]
inhibition at 50 µM (RAW264.7 [1]): < 50% | inhibition at 50 µM (RAW264.7 [2]): < 50% | IC50 (NCI-N87): > 10 µM | inhibition at 2 µM (RAW264.7 [3]): < 50% | IC50 (MCF7): > 10 µM | inhibition at 10 µM (RAW264.7 [4]): < 50% | inhibition at 10 µM (RAW264.7 [5]): < 50% | inhibition at 0.4 µM (RAW264.7 [6]): < 50% | inhibition at 2 µM (RAW264.7 [7]): < 50% | inhibition at 72 h, 10 µM [8]: < 5% | IC50 (HepG2): > 10 µM | inhibition at 0.4 µM (RAW264.7 [9]): < 50%

CC1(C)CC[C@]2(C(=O)O)CC[C@]3(C)C(=CC[C@@H]4[C@@]5(C)CC[C@H](O)C(C)(C)[C@@H]5CC[C@]43C)[C@@H]2C1 [OLEANOLIC_ACID]
IC50 (NCI-N87): > 10 µM | IC50 (MCF7): > 10 µM | IC50 (HepG2): > 10 µM

C[C@H]1[C@H](C)CC[C@]2(C(=O)O)CC[C@]3(C)C(=CC[C@@H]4[C@@]5(C)CC[C@H](O)C(C)(C)[C@@H]5CC[C@]43C)[C@H]12 [URSOLIC ACID]
IC50 (NCI-N87): 4.2 µM | IC50 (MCF7): 6.6 µM | IC50 (HepG2): > 10 µM
